High-throughput results from PubChem BioAssay.
FLuc inh counter – Photinus pyralis luciferase inhibition counter-screen; ATPLite firefly luciferase biochemical luminescence, 10 min; inhibition, % at 10 µM; 200,000 compounds, 1.5% hits; AID 1006;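 active = inhibition above about 50% when tested at 10 µM, limit read from the data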
Target sequence (P08659 whole entry, looked up): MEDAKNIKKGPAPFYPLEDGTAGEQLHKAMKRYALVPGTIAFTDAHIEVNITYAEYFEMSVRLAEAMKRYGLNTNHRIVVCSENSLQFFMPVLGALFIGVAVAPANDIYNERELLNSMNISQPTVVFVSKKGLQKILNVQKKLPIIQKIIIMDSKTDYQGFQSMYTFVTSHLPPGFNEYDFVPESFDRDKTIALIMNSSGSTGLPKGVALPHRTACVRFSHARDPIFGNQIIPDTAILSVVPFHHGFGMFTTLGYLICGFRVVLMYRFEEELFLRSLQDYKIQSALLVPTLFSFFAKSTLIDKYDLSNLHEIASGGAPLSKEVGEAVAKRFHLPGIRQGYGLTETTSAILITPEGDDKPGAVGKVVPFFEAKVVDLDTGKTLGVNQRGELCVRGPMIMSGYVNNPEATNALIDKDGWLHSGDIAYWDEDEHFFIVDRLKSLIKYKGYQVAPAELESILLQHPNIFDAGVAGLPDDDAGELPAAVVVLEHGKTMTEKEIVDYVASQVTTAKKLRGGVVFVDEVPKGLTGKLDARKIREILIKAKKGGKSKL
Platelet DG rel – modulates dense granule release in human platelets. human platelet-rich plasma, SFLLRN dense granule ATP release, luminescence. inhibition, %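 (compounds screened at 7.5 µM in platelet-rich plasma)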. 300,000 compounds, 0.22% hits;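 active = mean replicate score, as percent of positive control, at or above 50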
FLuc act counter – firefly luciferase counter-screen for stimulation assays; P08659; ATPlite luciferase biochemical, luminescence, 10 min; 0 = ATP-free wells, 1 = DMSO control; activation factor at 10 µM; 200,000 tested, under 10 active;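 active = luciferase activation factor, scaled between plate controls, of at least 2 with compound at 10 µM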
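System: cell-free luciferase reagent; medium: PBS as buffer for the ATP substrate; doses: test compounds dosed from 2 mM stocks in 100% DMSO; incubation: 10 min, room temperature; measured by: luminescence from luciferase reaction; read-out: luciferase activation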
PPC-1+TRAIL kill – compounds killing PPC-1 cancer cells with TRAIL present (potentiator screen, no TRAIL-free arm); cell killing (% activity), % at 4 µM or 5 µM; 220,000 compounds, 0.41% hits; PPC-1 cells + TRAIL, ATPLite viability luminescence;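 active = cell killing above 50% in the first pass at 4 µM, then a duplicate retest at 5 µM averaging 50% or more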
C8 TRAIL sens – caspase-8 TRAIL sensitization; 360,000 compounds, 1% hits; inhibition (viability loss, TRAIL sensitization), % at 10 µM; NB7+C8 cells + TRAIL, ATPlite viability luminescence;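 active = compounds causing at least 50% loss of cell viability in the single-dose screen, relative to plate controls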
PPC-1 tox – kills PPC-1 cells; shares compounds with PPC-1+TRAIL kill; PPC-1 viability, ATPlite luminescence, overnight; cytotoxicity, % at 5 µM; 1,200 compounds, 50% hits;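 active = reconfirmed compounds whose average cytotoxicity reaches 50% or more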
Hits are given with their value; n = inactive; x = no result shown. A selection: hits, their analogues and other compounds. The true share with any hit is near 1.6%.

SMILES	FLuc inh counter	Platelet DG rel	FLuc act counter	PPC-1+TRAIL kill	C8 TRAIL sens	PPC-1 tox
NS(=O)(=O)c1cccc(NC(=S)NCc2ccc3c(c2)OCO3)c1	n	x	n	n	n	n
O=C(NCc1ccccc1)c1nc2ccccc2s1	n	n	n	n	n	x
Cc1ccc(C#CC[N+]2(CC#Cc3ccc(C)cc3)CCCCC2)cc1	n	n	n	n	n	n
CC(=O)Nc1cccc(-c2ccnc3c2CC(C(=O)Nc2cccc(NS(C)(=O)=O)c2)O3)c1 (stereo not drawn)	x	x	x	x	n	x
C[C@H](CO)N1C[C@H](C)[C@@H](CN(C)C(=O)Nc2ccccc2)Oc2ncc(-c3ccc(C#N)cc3)cc2C1=O	x	x	x	x	n	x
COCCn1c(-c2ccc(Br)cc2)csc1=Nc1cccnc1	n	x	n	n	n	n
O=C(CSc1ncn[nH]1)Nc1nc(-c2ccccc2)cs1	n	n	n	n	n	n
COC(=O)[C@H]1C[C@H](OC(=O)NCc2ccccc2F)[C@@]2(O)CN(S(=O)(=O)c3ccc(C)cc3)CC2[C@H]1C(=O)OC (stereo partly drawn)	x	x	x	x	n	x
COc1cc2c(cc1OC)-c1cc(NC3CCCC3)nc(=O)n1CC2	n	n	n	n	n	x
O=C(NCc1cccs1)c1ccc2sc([C@H]3C[C@H](O)[C@@H](CO)O3)nc2c1	x	x	x	x	n	x
CCCN1C(=O)/C(=C2\SC(N3CCCCC3)=NC2=O)c2ccccc21	71	n	n	n	n	n
O=S(=O)(Nc1nc2ccccc2nc1N1CCc2ccccc2C1)c1ccc(Cl)cc1	n	n	n	n	n	x
O=C(N/N=C/c1cc(O)ccc1[N+](=O)[O-])c1ccc2c(c1)OCCO2	x	n	x	80	89	83
COc1ccc(C)c2sc(N(CCCN(C)C)C(=O)c3ccc(S(=O)(=O)N4CCc5ccccc5C4)cc3)nc12	x	n	x	x	93.2	x
Cc1ccc2c(c1)C1(SC(C)C(=O)N1c1ccc(Cl)cc1)C(=O)N2 (stereo not drawn)	x	x	x	x	n	x
Cc1ccc(-c2nnc(SCC(=O)Nc3ccccc3F)o2)cc1	n	n	n	76	72	70
Cc1ccsc1/C=N/NC(=O)c1ccc2c(c1)OCCO2	x	n	x	54	76	63
CC(=Nc1ccc(C)cc1C)c1sc2ccccc2c1O	85	n	n	n	65	n
Cc1ccsc1/C=N/NC(=O)c1sccc1C	n	n	n	n	n	x
Oc1ccc(N=Nc2ccc3c(c2)OCCO3)c(O)c1	x	n	x	65	72	66
O=C(Nc1ccc(CN2CCCCC2)cc1)Nc1ccccc1Cl	n	n	n	n	n	x
Cc1ccc(-c2cc3c(nn2)-c2ccccc2C3=O)cc1	x	n	x	90	93	92
O=[N+]([O-])c1ccc(Cl)c(S(=O)(=O)Nc2ccc(-c3ccc(N4CCOCC4)nn3)cc2)c1	x	n	x	x	n	x
CCN(CC)C(=O)C1=C(C)N(Cc2ccc(OC)cc2)C(=O)C(CC(=O)NCC2CCCCC2)C1 (stereo not drawn)	x	x	x	x	n	x
COc1ccc(C(=O)Nc2ccccc2C(=O)NCc2cccnc2)cc1OC	x	n	x	x	n	x
SMILES	FLuc inh counter	Platelet DG rel	FLuc act counter	PPC-1+TRAIL kill	C8 TRAIL sens	PPC-1 tox
CCNC(=S)N/N=C/c1sc(N2CCCCC2)nc1-c1cccs1	62	n	n	n	n	n
Cc1cc(C(=O)CSc2n[nH]c(N)n2)c(C)n1-c1cccc(F)c1	n	n	n	n	n	x
COc1ccc(C(=O)NNC(=O)c2ccccn2)cc1	97	77	n	86	89	81
COc1ccc(Cl)cc1CNC[C@H]1O[C@@H](n2cnc3c(=O)[nH]c(N)nc32)[C@H](O)[C@@H]1O	x	x	x	x	n	x
Cn1c(N)c(C(=O)c2cc(-c3ccncc3)nc3ccccc23)c(=O)n(C)c1=O	n	n	n	n	n	x
O=C1c2ccccc2-c2nnc(-c3ccc(F)cc3)cc21	79	n	n	78	83	79
Nc1nc2ccc(O)cc2s1	n	n	n	n	n	x
CC(=O)NCc1ccc(-c2nc3ccccc3s2)cc1	64.4	n	n	n	n	x
Cc1ccc(C2CC(c3ccco3)n3ncnc3N2)cc1 (stereo not drawn)	n	n	n	n	n	x
O=C(Nc1nc2cc3c(cc2s1)OCCO3)c1cccc(N2C(=O)CCC2=O)c1	80.6	n	n	66.6	n	x
O=C(N/N=C/c1ccc([N+](=O)[O-])s1)c1ccncc1	n	n	n	n	n	x
O=C(Nc1ccc2ccccc2c1)c1ccccc1O	x	n	x	x	72	x
Cc1cccc(C)c1NC(=O)C(c1ccnc2ccccc12)n1c(=O)c(-c2ccccc2)nc2ccccc21 (stereo not drawn)	x	x	x	x	n	x
O=[N+]([O-])c1ccc(N2CCN(Cc3ccccc3)CC2)s1	x	n	x	x	n	x
Cc1cc(OC(=O)c2ccc(S(=O)(=O)N3CCOCC3)cc2)c([N+](=O)[O-])c(=O)[nH]1	n	x	n	n	n	n
CC(C)C(N)c1csc(NC(=O)Nc2cccc(Cl)c2)n1 (stereo not drawn)	x	x	x	x	n	x
Cc1ccc(S(=O)(=O)NCC(=O)NC2CCCC2)cc1	n	n	n	x	n	x
CCOC(=O)c1c(Nc2ccccc2N)cc(C)nc1C	n	n	n	n	n	n
O=C(/C=C\Nc1ccc2c(c1)OCO2)c1cccs1	96.0	n	n	81.9	78.4	81.6
CCOC(=O)C1=C2N(C)c3ccccc3N2CCC1=O	n	x	n	n	n	n
Oc1ccc(-c2csc(Nc3ncccn3)n2)c(O)c1	n	n	n	n	n	x
COc1ccc(-c2nc3c(Cl)cc(C(F)(F)F)cn3c2Cc2ccc(C)cc2)cc1OC	x	x	x	x	n	x
CNc1nc(N/N=C/c2cc3c(cc2[N+](=O)[O-])OCO3)nc(Nc2ccccc2)n1	n	n	n	n	n	x
Cc1cc(N2CCN(C)CC2)nc2ccc(NC(=S)N3CCN(c4cccc(Cl)c4)CC3)cc12	n	n	n	n	n	x
Cc1cccc(NS(=O)(=O)c2ccc(Br)s2)n1	n	n	n	n	n	n
SMILES	FLuc inh counter	Platelet DG rel	FLuc act counter	PPC-1+TRAIL kill	C8 TRAIL sens	PPC-1 tox
Cc1cc2nc(-c3ccc(F)cc3)c(CC(C)(C)C)n2c(C)c1Br	x	x	x	x	n	x
O=C(O)c1cc(-c2ccc3c(c2)OCCO3)n[nH]1	n	n	n	n	n	x
CC(C)c1ccc2c(c1)CCC1C(C)(CN)CCCC21C (stereo not drawn)	x	n	x	n	n	x
O=C(OCc1cn([C@H]2CN(C(=O)C3CCCCC3)[C@@H](c3ccc(Cl)cc3)C[C@@H]2O)nn1)c1ccccc1	x	x	x	x	n	x
O=C(NCc1ccccc1)C1c2ccccc2OCC(=O)N1Cc1ccco1 (stereo not drawn)	x	x	x	x	n	x
CN(C)CCCNC(=O)c1ccccn1	n	n	n	n	n	x
Cc1cccc(C)c1NC(=O)C(c1ccccc1)N1CCN(c2ccc(F)cc2)CC1 (stereo not drawn)	x	x	x	x	n	x
CC(=O)NC(c1ccc(F)c(F)c1)c1nc(-c2cccc(C(C)C)c2)cs1 (stereo not drawn)	x	x	x	x	n	x
O=C(C(=O)N1CCN(C(=O)OCc2ccccc2)CC1)c1cccnc1	x	x	x	x	n	x
Cc1ccc(N/C=C/C(=O)c2cccs2)cc1	96.9	51.6	n	85.8	88.0	84.9
Nc1ccc(-c2nc3ccc(C(=O)O)cc3s2)cc1	75.9	n	n	n	70.0	x
Cc1ccc(-n2c(N)c(C#N)c(-c3ccc(Cl)cc3)c(C#N)c2=O)cc1	n	75	n	n	n	x
